Data reported in ChEMBL document CHEMBL1275496, “In vivo pharmacodynamic target investigation for micafungin against Candida albicans and C. glabrata in a neutropenic murine candidiasis model” (Antimicrob Agents Chemother, 2008).
≈ marks a conversion by molar mass, not a printed value. *1 amine or outer side, *2 acyl side, *3 side chain or, on linkers, in order; H or OH if unused. Where a SMILES comes first, the peptide text is derived from it. Bridges are numbered along the chain shown (N, C = ends). [ ]: non-standard residue; d: D form. The star is where a group is joined. hTyr(3S-OH,4S-OH,3'-OSO3H) = N[C@H](C(=O)O)[C@H](O)[C@@H](O)c1ccc(O)c(OS(=O)(=O)O)c1; Orn(4R-OH,5R-OH) = O=C([C@H](C[C@@H](O)[C@@H](O)N[*:3])N[*:1])[*:2]; Pro(3S-OH,4S-Me) = C[C@H]1CN[C@H](C(=O)O)[C@H]1O; X1 = CCCCCOc1ccc(-c2cc(-c3ccc(C(=O)*)cc3)no2)cc1; Gln(3R-OH) = NC(=O)C[C@@H](O)[C@H](N)C(=O)O; Hyp = O=C(O)[C@@H]1C[C@@H](O)CN1

Legend:
[1] = Cmax in Candida infected ICR/Swiss neutropenic mouse at 5 mg/kg, ip; assay type: ADME, organism-based; parameters: dose 5 mg/kg, route intraperitoneal; conditions: in vivo
Method in brief: (§1)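 Single intraperitoneal micafungin doses (80, 20, 5 mg/kg in 0.2 ml, 0.15 M NaCl) given to infected neutropenic mice. Serum was taken from 3 mice per time point at 1, 2, 4, 6, 8, 12, 24 and 48 h. Drug was measured by microbiologic assay with C. albicans K1 (LLOQ 0.12 μg/ml). Noncompartmental analysis; half-life by nonlinear least squares; AUC by trapezoidal rule.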

[2] = system: Nakaseomyces glabratus; experiment: Antifungal activity against Candida glabrata isolate 32930 by CLSI method; assay type: functional
Method in brief: (§2)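 Broth microdilution MIC per CLSI M27-A2. Two endpoints were read against the drug-free control well: partial inhibition (M1, CLSI recommended) and complete inhibition (M2). Tests were run in duplicate on four separate occasions, and the value is the mean.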

[3] = Ratio of fAUC in ICR/Swiss neutropenic mouse at 1-Log kill dose of 1.69 mg/kg, ip after 24 hrs to MIC for Candida glabrata isolate 32930; assay type: functional; conditions: route intraperitoneal
[4] = Ratio of fAUC in ICR/Swiss neutropenic mouse at static dose of 9.25 mg/kg, ip after 24 hrs to MIC for Candida glabrata isolate 37661; assay type: functional; conditions: route intraperitoneal
[5] = AUC in healthy human at 100 mg/day; assay type: ADME, organism-based; conditions: plasma
[6] = system: Nakaseomyces glabratus; experiment: Antifungal activity against Candida glabrata isolate 33616 infected in ICR/Swiss neutropenic mouse assessed as dose required for 1-log kill after 24 hrs; assay type: functional
Method in brief: (§3)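 Neutropenic mice (cyclophosphamide sc 150 mg/kg day −4, 100 mg/kg day −1 and +2) infected iv by tail vein 2 h before therapy. Micafungin given ip every 24 h for 4 days at six fourfold-spaced dose levels, 0.078–80 mg/kg/24 h, 3 mice per group. Kidney CFU read at 96 h. Hill-model fit; dose giving 1 log10 below start-of-therapy burden.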

[7] = system: Nakaseomyces glabratus; experiment: Antifungal activity against Candida glabrata isolate 5376 by CLSI method; assay type: functional; method in brief: as §2
[8] = Ratio of fAUC in ICR/Swiss neutropenic mouse at 1-Log kill dose of 2.0 mg/kg, ip after 24 hrs to MIC for Candida glabrata isolate 5376; assay type: functional; conditions: route intraperitoneal
[9] = system: Candida albicans; experiment: Fungistatic activity against Candida albicans isolate 98-17 infected in ICR/Swiss neutropenic mouse after 24 hrs; assay type: functional
Method in brief: (§4)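 Neutropenic female ICR/Swiss mice received cyclophosphamide sc at 150 mg/kg on day −4, 100 mg/kg on day −1 and 100 mg/kg on day +2. Mice were infected iv via the tail vein, and ip micafungin in 0.15 M NaCl started 2 h later. Six dose levels from 0.078 to 80 mg/kg/24 h were given q24h for 4 days, 3 mice per dose. Kidney CFU were counted at 96 h. The static dose was derived from a sigmoid Emax (Hill) fit.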

[10] = system: Nakaseomyces glabratus; experiment: Fungistatic activity against Candida glabrata isolate 32930 infected in ICR/Swiss neutropenic mouse after 24 hrs; assay type: functional; method in brief: as §4
[11] = AUC (0 to infinity) in Candida infected ICR/Swiss neutropenic mouse at 20 mg/kg, ip; assay type: ADME, organism-based; parameters: time infinity, dose 20 mg/kg, route intraperitoneal; conditions: plasma; method in brief: as §1
[12] = system: Nakaseomyces glabratus; experiment: Antifungal activity against Candida glabrata isolate 37661 by CLSI method; assay type: functional
Method in brief: (§5)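 Broth microdilution per CLSI M27-A2. The MIC was read at partial inhibition (M1) and at complete inhibition (M2) against the drug-free control. Done in duplicate on four separate occasions and reported as the mean.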

[13] = Ratio of AUC in ICR/Swiss neutropenic mouse at 1-Log kill dose of 7.89 mg/kg, ip after 24 hrs to MIC for Candida glabrata isolate 33616; assay type: functional; conditions: route intraperitoneal
[14] = Ratio of AUC in ICR/Swiss neutropenic mouse at static dose of 1.34 mg/kg, ip after 24 hrs to MIC for Candida glabrata isolate 513; assay type: functional; conditions: route intraperitoneal
[15] = (§6) Cmax in Candida infected ICR/Swiss neutropenic mouse at 20 mg/kg, ip; assay type: ADME, organism-based; parameters: dose 20 mg/kg, route intraperitoneal; conditions: ICR/Swiss, in vivo; method in brief: as §1
[16] = system: Mus musculus; experiment: as §6; assay type: ADME, organism-based; parameters: dose 20 mg/kg, route intraperitoneal; conditions: in vivo; method in brief: as §1
[17] = system: Candida albicans; experiment: Antifungal activity against Candida albicans isolate K1 by CLSI method; assay type: functional; method in brief: as §2
[18] = system: Nakaseomyces glabratus; experiment: Antifungal activity against Candida glabrata isolate 5592 by CLSI method; assay type: functional; method in brief: as §2
[19] = system: Nakaseomyces glabratus; experiment: Antifungal activity against Candida glabrata isolate 33609 by CLSI method; assay type: functional; method in brief: as §2
[20] = system: Nakaseomyces glabratus; experiment: Fungistatic activity against Candida glabrata isolate 37661 infected in ICR/Swiss neutropenic mouse after 24 hrs; assay type: functional; method in brief: as §4
[21] = system: Candida albicans; experiment: Fungistatic activity against Candida albicans isolate 580 infected in ICR/Swiss neutropenic mouse after 24 hrs; assay type: functional; method in brief: as §4
[22] = Ratio of fAUC in ICR/Swiss neutropenic mouse at static dose of 1.80 mg/kg, ip after 24 hrs to MIC for Candida glabrata isolate 5592; assay type: functional; conditions: dose 1.8 mg/kg; route intraperitoneal
[23] = Ratio of fAUC in ICR/Swiss neutropenic mouse at 1-Log kill dose of 5.46 mg/kg, ip after 24 hrs to MIC for Candida glabrata isolate 5592; assay type: functional; conditions: route intraperitoneal
[24] = Ratio of AUC in ICR/Swiss neutropenic mouse at static dose of 2.53 mg/kg, ip after 24 hrs to MIC for Candida albicans isolate 98-17; assay type: functional; conditions: route intraperitoneal
[25] = Ratio of AUC in ICR/Swiss neutropenic mouse at static dose of 3.76 mg/kg, ip after 24 hrs to MIC for Candida glabrata isolate 570; assay type: functional; conditions: route intraperitoneal
[26] = system: Nakaseomyces glabratus; experiment: Antifungal activity against Candida glabrata isolate 34341 by CLSI method; assay type: functional; method in brief: as §5
[27] = Ratio of fAUC in ICR/Swiss neutropenic mouse at 1-Log kill dose of 10.4 mg/kg, ip after 24 hrs to MIC for Candida albicans isolate 98-210; assay type: functional; conditions: route intraperitoneal
[28] = AUC (0 to infinity) in Candida infected ICR/Swiss neutropenic mouse at 80 mg/kg, ip; assay type: ADME, organism-based; parameters: time infinity, dose 80 mg/kg, route intraperitoneal; conditions: plasma; method in brief: as §1
[29] = Ratio of fAUC in ICR/Swiss neutropenic mouse at static dose of 2.84 mg/kg, ip after 24 hrs to MIC for Candida albicans isolate 98-210; assay type: functional; conditions: route intraperitoneal
[30] = Ratio of AUC in ICR/Swiss neutropenic mouse at 1-Log kill dose of 4.60 mg/kg, ip after 24 hrs to MIC for Candida albicans isolate 98-17; assay type: functional; conditions: dose 4.6 mg/kg; route intraperitoneal
[31] = Ratio of AUC in ICR/Swiss neutropenic mouse at static dose of 0.90 mg/kg, ip after 24 hrs to MIC for Candida glabrata isolate 5376; assay type: functional; conditions: dose 0.9 mg/kg; route intraperitoneal
[32] = system: Nakaseomyces glabratus; experiment: Antifungal activity against Candida glabrata isolate 513 by CLSI method; assay type: functional; method in brief: as §2
[33] = Ratio of fAUC in ICR/Swiss neutropenic mouse at 1-Log kill dose of 4.26 mg/kg, ip after 24 hrs to MIC for Candida glabrata isolate 34341; assay type: functional; conditions: route intraperitoneal
[34] = system: Nakaseomyces glabratus; experiment: Antifungal activity against Candida glabrata isolate 570 by CLSI method; assay type: functional; method in brief: as §2
[35] = system: Candida albicans; experiment: Antifungal activity against Candida albicans isolate 580 infected in ICR/Swiss neutropenic mouse assessed as dose required for 1-log kill after 24 hrs; assay type: functional; method in brief: as §3

SMILES: CCCCCOc1ccc(-c2cc(-c3ccc(C(=O)N[C@H]4C[C@@H](O)[C@@H](O)NC(=O)[C@@H]5[C@@H](O)[C@@H](C)CN5C(=O)[C@H]([C@H](O)CC(N)=O)NC(=O)[C@H]([C@H](O)[C@@H](O)c5ccc(O)c(OS(=O)(=O)O)c5)NC(=O)[C@@H]5C[C@@H](O)CN5C(=O)[C@H]([C@@H](C)O)NC4=O)cc3)no2)cc1 [MICAFUNGIN] (X1-[Orn(4R-OH,5R-OH)]T[Hyp][hTyr(3S-OH,4S-OH,3'-OSO3H)][Gln(3R-OH)][Pro(3S-OH,4S-Me)]; lactam 1-C)
- Cmax [1]: 7000 ng/mL
- MIC [2]: 0.016 µg/mL (≈ 0.0126 µM)
- MIC50 [2]: 0.008 µg/mL (≈ 0.0063 µM)
- fAUC/MIC [3]: 7.8
- fAUC/MIC [4]: 2.5
- AUC [5]: 126 µg·h/mL
- Activity [6]: 7.89 mg/kg
- MIC [7]: 0.016 µg/mL (≈ 0.0126 µM)
- MIC50 [7]: 0.008 µg/mL (≈ 0.0063 µM)
- fAUC/MIC [8]: 19.7
- Activity [9]: 2.53 mg/kg
- Activity [10]: 0.06 mg/kg
- AUC(0-inf) [11]: 520 µg·h/mL
- MIC [12]: 0.25 µg/mL (≈ 0.197 µM)
- MIC50 [12]: 0.25 µg/mL (≈ 0.197 µM)
- RatioAUC/MIC [13]: 848
- RatioAUC/MIC [14]: 2467
- Cmax [15]: 28000 ng/mL
- Cmax [16]: 28000 ng/mL
- MIC [17]: 0.03 µg/mL (≈ 0.0236 µM)
- MIC50 [17]: 0.016 µg/mL (≈ 0.0126 µM)
- MIC [18]: 0.03 µg/mL (≈ 0.0236 µM)
- MIC50 [18]: 0.016 µg/mL (≈ 0.0126 µM)
- MIC [19]: 0.016 µg/mL (≈ 0.0126 µM)
- MIC50 [19]: 0.016 µg/mL (≈ 0.0126 µM)
- Activity [20]: 9.25 mg/kg
- Activity [21]: 1.98 mg/kg
- fAUC/MIC [22]: 8.4
- fAUC/MIC [23]: 25
- RatioAUC/MIC [24]: 2333
- RatioAUC/MIC [25]: 6933
- MIC [26]: 0.12 µg/mL (≈ 0.0945 µM)
- MIC50 [26]: 0.06 µg/mL (≈ 0.0472 µM)
- fAUC/MIC [27]: 46
- AUC(0-inf) [28]: 1400 µg·h/mL
- fAUC/MIC [29]: 13
- RatioAUC/MIC [30]: 4233
- RatioAUC/MIC [31]: 3571
- MIC [32]: 0.03 µg/mL (≈ 0.0236 µM)
- MIC50 [32]: 0.016 µg/mL (≈ 0.0126 µM)
- fAUC/MIC [33]: 4.9
- MIC [34]: 0.03 µg/mL (≈ 0.0236 µM)
- MIC50 [34]: 0.016 µg/mL (≈ 0.0126 µM)
- Activity [35]: 2.36 mg/kg
